Experimental data as given in ChEMBL document CHEMBL5705886, “GSK1070916, a potent Aurora B/C kinase inhibitor with broad antitumor activity in tissue culture cells and human tumor xenograft models” (Mol Cancer Ther, 2009).
Calls of active or inactive are those of the source. The rule behind the calls is not given here.

Assays:
SW-620 = assay: Antitumor activity in human SW620 cells xenografted in SCID mouse assessed as reduction in tumor growth at 25 to 100 mg/kg, ip administered once daily for 5 consecutive days with 2 days off scheduled for 3 cycles measured upto 60 days; type: functional, organism-based; conditions: dose 25-100 mg/kg, time 60.0 day
JM1 = assay: Antiproliferative activity against human JM1 cells assessed as inhibition of cell viability measured for 6 to 7 days by cell titer glo assay; type: functional, cell-based
Summary of the method: (§1)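 Cells seeded in recommended growth medium, incubated overnight at 37°C in 5% CO2, then exposed to serial dilutions of inhibitor for 6–7 d. A parallel plate was read with CellTiter-Glo at compound addition as a T=0 value. The luminescent viability readout had no-cell background subtracted and was expressed as % of DMSO control.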

SU-DHL-6 = assay: Antiproliferative activity against human SU-DHL-6 cells assessed as inhibition of cell viability measured for 6 to 7 days by cell titer glo assay; type: functional, cell-based
Summary of the method: (§2)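 Cells seeded in recommended growth medium, held overnight at 37°C in 5% CO2, then exposed to serial dilutions of inhibitor for 6–7 d. A time-zero plate was read with CellTiter-Glo at dosing. Luminescent viability read at the end. No-cell wells subtracted as background, data expressed as percent of DMSO control.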

JIYOYE = assay: Antiproliferative activity against human JIYOYE cells assessed as inhibition of cell viability measured for 6 to 7 days by cell titer glo assay; type: functional, cell-based; summary of the method: as §1
CESS = assay: Antiproliferative activity against human CESS cells assessed as inhibition of cell viability measured for 6 to 7 days by cell titer glo assay; type: functional, cell-based
Summary of the method: (§3)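 Tumor lines plated in recommended growth media, overnight at 37°C, 5% CO2, then given serial dilutions; a T=0 plate read with CellTiter-Glo at dosing. After 6–7 d of exposure, viability read by CellTiter-Glo luminescence. No-cell wells subtracted, data expressed as % of DMSO control.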

[1] = Toxicity in SCID nude mouse xenografted with human SW620 cells assessed as body weight loss at 25 to 100 mg/kg, ip administered once daily for 5 consecutive days with 2 days off scheduled for 3 cycles measured upto 60 days relative to control; type: organism-based, SW-620; conditions: in vivo, 1440 h, dose 25-100 mg/kg, time 60 day
SW480 = assay: Antiproliferative activity against human SW480 cells assessed as inhibition of cell viability measured for 6 to 7 days by cell titer glo assay; type: functional, cell-based; summary of the method: as §2
CTV-1 = assay: Antiproliferative activity against human CTV-1 cells assessed as inhibition of cell viability measured for 6 to 7 days by cell titer glo assay; type: functional, cell-based; summary of the method: as §3
L-428 = assay: Antiproliferative activity against human L-428 cells assessed as inhibition of cell viability measured for 6 to 7 days by cell titer glo assay; type: functional, cell-based; summary of the method: as §1
HD-MY-Z = assay: Antiproliferative activity against human HD-MY-Z cells assessed as inhibition of cell viability measured for 6 to 7 days by cell titer glo assay; type: functional, cell-based; summary of the method: as §3
A549 [2] = assay: Effect on cell cycle distribution in human A549 cells assessed as decrease in 2N DNA content incubated for 24 to 72 hrs by flow cytometry based analysis; type: functional; conditions: dose 2-5000 nM, time 24-72 hrs
[3] = Toxicity in SCID nude mouse xenografted with human MCF7 cells assessed as body weight loss at 50 to 100 mg/kg, ip administered once daily for 5 consecutive days with 2 days off scheduled for 3 cycles measured upto 60 days; type: organism-based; conditions: in vivo, 1440 h, dose 50-100 mg/kg, time < 60 day
OCI-LY19 = assay: Antiproliferative activity against human OCILY19 cells assessed as inhibition of cell viability measured for 6 to 7 days by cell titer glo assay; type: functional, cell-based; summary of the method: as §2
ST486 = assay: Antiproliferative activity against human ST486 cells assessed as inhibition of cell viability measured for 6 to 7 days by cell titer glo assay; type: functional, cell-based; summary of the method: as §2
[4] = Antiproliferative activity against human EB1 cells assessed as inhibition of cell viability measured for 6 to 7 days by cell titer glo assay; type: functional, cell-based; summary of the method: as §3
HL-60 [5] = assay: Antitumor activity in human HL-60 cells xenografted in SCID mouse assessed as median survival time at 50 mg/kg, ip administered once daily for 5 consecutive days with 2 days off scheduled for 2 cycles measured upto 120 days; type: functional; conditions: time <= 120 day
SK-MEL-5 = assay: Antiproliferative activity against human SK-MEL-5 cells assessed as inhibition of cell viability measured for 6 to 7 days by cell titer glo assay; type: functional, cell-based; summary of the method: as §2
HL-60 [6] = assay: Antitumor activity in human HL-60 cells xenografted in SCID mouse assessed as median survival time at 12.5 mg/kg, ip administered once daily for 5 consecutive days with 2 days off scheduled for 2 cycles measured upto 120 days; type: functional; conditions: time <= 120 day
HuT78 = assay: Antiproliferative activity against human HuT78 cells assessed as inhibition of cell viability measured for 6 to 7 days by cell titer glo assay; type: functional, cell-based; summary of the method: as §1
SU-DHL10 = assay: Antiproliferative activity against human SU-DHL-10 cells assessed as inhibition of cell viability measured for 6 to 7 days by cell titer glo assay; type: functional, cell-based; summary of the method: as §2
[7] = Toxicity in SCID nude mouse xenografted with human HCT-116 cells assessed as body weight loss at 25 to 100 mg/kg, ip administered once daily for 5 consecutive days with 2 days off scheduled for 3 cycles measured upto 60 days relative to control; type: organism-based; conditions: in vivo, 1440 h, dose 25-100 mg/kg, time < 60 day
HL-60 [8] = assay: Antiproliferative activity against human HL-60 cells assessed as inhibition of cell viability measured for 6 to 7 days by cell titer glo assay; type: functional, cell-based; summary of the method: as §1
A549 [9] = assay: Antitumor activity in human A549 cells xenografted in nude mouse assessed as reduction in tumor growth at 25 to 100 mg/kg, ip administered once daily for 5 consecutive days with 2 days off scheduled for 3 cycles measured upto 60 days; conditions: dose 25-100 mg/kg, time <= 60.0 day
[10] = molecular target: Aurora kinase B (Homo sapiens) (UniProt Q96GD4)
[11] = Toxicity in SCID nude mouse xenografted with human K562 cells assessed as body weight loss at 100 mg/kg, ip administered once daily for 5 consecutive days with 2 days off scheduled for 3 cycles measured upto 60 days; type: organism-based; conditions: in vivo, 1440 h, time < 60 day
CCRF-HSB-2 = assay: Antiproliferative activity against human HSB-2 cells assessed as inhibition of cell viability measured for 6 to 7 days by cell titer glo assay; type: functional, cell-based; summary of the method: as §1
DLD-1 = assay: Antiproliferative activity against human DLD-1 cells assessed as inhibition of cell viability measured for 6 to 7 days by cell titer glo assay; type: functional, cell-based; summary of the method: as §3
[12] = Antiproliferative activity against HUVEC cells assessed as reduction in cell viability measured after 6 days by cell titer glo assay; type: toxicity, cell-based; conditions: human
Summary of the method: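 HUVECs (primary) in EGM-2 with 2% FBS and supplements, assayed in cycling and nonproliferating states. Cycling: 500 cells/well seeded 1 d before dosing. Nonproliferating: 35,000 cells in half-area wells seeded 4 d ahead, fresh media next day and media changed 1 d before dosing. 2-fold dilutions 20000 to 0.15 nmol/L, 6 d at 37°C, 5% CO2. CellTiter-Glo 30 min, background-subtracted, % of DMSO control.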

MC116 = assay: Antiproliferative activity against human MC116 cells assessed as inhibition of cell viability measured for 6 to 7 days by cell titer glo assay; type: functional, cell-based; summary of the method: as §1
HH = assay: Antiproliferative activity against human HH cells assessed as inhibition of cell viability measured for 6 to 7 days by cell titer glo assay; type: functional, cell-based; summary of the method: as §1

Sequence of Aurora kinase B (Homo sapiens) (Q96GD4 whole entry): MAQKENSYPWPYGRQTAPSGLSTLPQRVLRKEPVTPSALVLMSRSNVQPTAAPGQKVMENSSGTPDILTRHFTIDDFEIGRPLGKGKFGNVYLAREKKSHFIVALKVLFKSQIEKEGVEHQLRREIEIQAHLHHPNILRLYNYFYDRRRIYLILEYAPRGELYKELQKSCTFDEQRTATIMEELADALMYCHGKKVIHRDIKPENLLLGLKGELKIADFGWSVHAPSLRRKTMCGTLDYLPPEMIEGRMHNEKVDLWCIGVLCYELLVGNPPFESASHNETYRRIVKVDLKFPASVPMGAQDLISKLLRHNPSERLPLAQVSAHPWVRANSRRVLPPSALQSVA

CCn1cc(-c2ccnc3[nH]c(-c4cccc(CN(C)C)c4)cc23)c(-c2ccc(NC(=O)N(C)C)cc2)n1 [GSK-1070916]
Activity (SW-620): inactive | EC50 (JM1): 7 nM | EC50 (SU-DHL-6): 6 nM | EC50 (JIYOYE): 5 nM | EC50 (CESS): 5 nM | Activity [1]: < 15% | EC50 (SW480): 3 nM | EC50 (CTV-1): 4 nM | EC50 (L-428): 31 nM | EC50 (HD-MY-Z): 4 nM | Activity (A549 [2]): Active | Activity [3]: Toxic | EC50 (OCI-LY19): 4 nM | EC50 (ST486): 2 nM | EC50 [4]: 7 nM | MST (HL-60 [5]): 83 days | EC50 (SK-MEL-5): 8 nM | MST (HL-60 [6]): 44 days | EC50 (HuT78): 14 nM | EC50 (SU-DHL10): 15 nM | Activity [7]: < 15% | EC50 (HL-60 [8]): 10 nM | Activity (A549 [9]): Active | T1/2 [10]: > 8 h | Activity [11]: Toxic | EC50 (CCRF-HSB-2): 3 nM | EC50 (DLD-1): 28 nM | EC50 at 6 days [12]: 3900 nM | EC50 (MC116): 8 nM | EC50 (HH): 18 nM
